Measurements published in ChEMBL document CHEMBL1134624, “Potent and selective ET-A antagonists. 1. Syntheses and structure-activity relationships of N-(6-(2-(aryloxy)ethoxy)-4-pyrimidinyl)sulfonamide derivatives” (J Med Chem, 2001).

Key:
Endothelin-1 receptor [1] = target: T1, Endothelin-1 receptor (Sus scrofa, UniProt Q29010); test: In vitro inhibition of [125I]ET1 binding to Endothelin A receptor in porcine aortic membrane from endothelial cells; type: cell membranes; conditions: in the assay text read “with endothelium removed” for “from endothelial cells”
T1 sequence (Q29010 whole entry): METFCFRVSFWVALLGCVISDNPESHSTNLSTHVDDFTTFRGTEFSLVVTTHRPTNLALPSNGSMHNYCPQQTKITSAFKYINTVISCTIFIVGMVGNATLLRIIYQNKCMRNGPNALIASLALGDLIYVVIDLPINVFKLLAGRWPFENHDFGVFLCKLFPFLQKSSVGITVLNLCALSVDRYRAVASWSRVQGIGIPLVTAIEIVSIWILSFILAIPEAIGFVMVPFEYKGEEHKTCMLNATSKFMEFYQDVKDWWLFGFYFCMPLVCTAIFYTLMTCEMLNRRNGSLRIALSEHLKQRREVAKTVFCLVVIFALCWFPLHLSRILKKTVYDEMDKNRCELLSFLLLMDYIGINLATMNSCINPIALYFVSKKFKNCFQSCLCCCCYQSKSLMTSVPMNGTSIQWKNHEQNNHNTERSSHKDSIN
Method in brief: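 Endothelium-free porcine aorta homogenized in 10 mM MOPS (pH 7.4) with 20% sucrose. Membranes spun 1000g 15 min, then supernatant 90000g 45 min, and resuspended in 5 mM HEPES-Tris. Incubated with 20 pM final 125I-ET-1 and graded compound concentrations in 50 mM Tris-HCl pH 7.4, 0.1% BSA, protease inhibitors, EDTA, 2 h at 25 °C. Filtered, washed, gamma-counted.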

[2] = target: T2, Endothelin receptor type B (Homo sapiens, UniProt P24530); test: Ability to inhibit specific binding of [125I]- -ET-1 to human GH cells which express endothelin B receptor; type: cell-based
T2 sequence (P24530 whole entry): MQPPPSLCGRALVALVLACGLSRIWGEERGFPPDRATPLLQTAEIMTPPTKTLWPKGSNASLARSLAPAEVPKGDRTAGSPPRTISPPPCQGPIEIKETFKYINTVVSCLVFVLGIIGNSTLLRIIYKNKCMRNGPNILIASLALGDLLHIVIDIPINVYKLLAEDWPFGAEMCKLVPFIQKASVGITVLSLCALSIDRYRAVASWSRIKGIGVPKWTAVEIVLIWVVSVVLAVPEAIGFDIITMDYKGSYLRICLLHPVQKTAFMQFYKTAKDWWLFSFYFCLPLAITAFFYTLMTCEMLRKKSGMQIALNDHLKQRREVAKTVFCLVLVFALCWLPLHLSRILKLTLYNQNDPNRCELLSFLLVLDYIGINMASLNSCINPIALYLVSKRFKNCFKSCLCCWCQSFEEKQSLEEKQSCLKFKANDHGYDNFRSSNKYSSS

Endothelin-1 receptor [3] = target: T3, Endothelin-1 receptor (Rattus norvegicus, UniProt P26684); test: In vitro for specific binding of [125I]ET1 to A10 cell expressed in endothelin A receptor; type: cell-based
T3 sequence (P26684 whole entry): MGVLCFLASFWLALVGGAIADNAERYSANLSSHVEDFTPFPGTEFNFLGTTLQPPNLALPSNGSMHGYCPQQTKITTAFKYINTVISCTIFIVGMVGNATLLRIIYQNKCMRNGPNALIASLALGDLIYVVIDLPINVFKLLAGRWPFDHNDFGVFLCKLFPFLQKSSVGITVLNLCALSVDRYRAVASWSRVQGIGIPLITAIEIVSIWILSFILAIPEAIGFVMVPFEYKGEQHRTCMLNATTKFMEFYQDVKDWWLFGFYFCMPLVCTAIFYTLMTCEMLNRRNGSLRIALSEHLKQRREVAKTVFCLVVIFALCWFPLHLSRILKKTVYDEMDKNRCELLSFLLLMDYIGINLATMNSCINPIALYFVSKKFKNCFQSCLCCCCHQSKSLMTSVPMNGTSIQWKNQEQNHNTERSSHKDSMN

IC50 (Endothelin-1 receptor [1]) [µM] | IC50 [2] [µM] | IC50 (Endothelin-1 receptor [3]) [µM] | SMILES
0.16 | 1.1 | 0.23 | COc1cccc(Oc2c(NS(=O)(=O)c3ccc(C(C)(C)C)cc3)ncnc2OCCO)c1
0.0075 |  | 0.0014 | COc1ccccc1Oc1c(NS(=O)(=O)c2ccc(C(C)(C)C)cc2)nc(-c2ncccn2)nc1OCCO [BOSENTAN SODIUM]
